Source: paper PMC2196277 (The Journal of Experimental Medicine, 1997)

Assays:
H2-K^d [1] = molecular target: T1, H2-K^d (Mus musculus, UniProt P01902); assay type: cell-based, BALB/c; conditions: infected cells; for half-life of peptide–H2-K^d complexes: normally trafficking H2-K^d (no BFA)
Summary of the method: (§1)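 J774 monolayers in antibiotic-free RP10 were infected for 30 min with log-phase L. monocytogenes (OD600 0.1), then kept in 5 μg/ml gentamicin. BFA was added 3 h post-infection, and tetracycline or CHX–ANM at 4 h. Cells were scraped, extracted in 0.1% TFA, homogenised, sonicated, ultracentrifuged and HPLC-fractionated. Fractions were titrated in triplicate on 51Cr-labelled P815 with Kd-restricted CTL clones against synthetic-peptide standards, giving epitopes per infected cell.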

[2] = molecular target: T2, H2-K^d (L. monocytogenes-infected J774 cells) (Mus musculus, UniProt P01902); test: CTL epitope quantification; assay type: cell-based, BALB/c; conditions: for loss of epitope in BFA-treated cells after tetracycline: BFA added 3 h and TCN 4 h after infection; for time for which intracellularly retained H2-K^d binds new epitopes: BFA-treated, CHX–ANM 4 h after infection, up to; for epitopes per cell after CHX–ANM treatment: CHX and ANM added 4 h after infection
T2 sequence (P01902 22-368): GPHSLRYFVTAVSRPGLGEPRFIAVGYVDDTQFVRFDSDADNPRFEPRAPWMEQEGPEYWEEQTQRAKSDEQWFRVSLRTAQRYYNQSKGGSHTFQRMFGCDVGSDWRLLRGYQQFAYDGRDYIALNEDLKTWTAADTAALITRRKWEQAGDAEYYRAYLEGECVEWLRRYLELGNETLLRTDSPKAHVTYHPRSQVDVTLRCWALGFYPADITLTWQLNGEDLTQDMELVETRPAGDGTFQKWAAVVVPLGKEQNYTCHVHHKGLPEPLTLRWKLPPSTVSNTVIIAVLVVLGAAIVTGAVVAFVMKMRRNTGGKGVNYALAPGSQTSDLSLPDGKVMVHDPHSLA
T2 sequence (P01887 21-119, further chain): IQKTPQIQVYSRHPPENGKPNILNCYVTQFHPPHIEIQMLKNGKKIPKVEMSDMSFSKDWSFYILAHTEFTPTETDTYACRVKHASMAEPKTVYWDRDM
Summary of the method: as §1

H2-K^d [3] = molecular target: T1, H2-K^d; conditions: ref [17], [19], [20]; cited from earlier work
[4] = tested on: CTL responding to epitope; conditions: murine infection with L. monocytogenes; ref [31]; cited from earlier work
H2-K^d [5] = molecular target: T1, H2-K^d; assay type: cell-based, BALB/c
[6] = molecular target: T2, H2-K^d (L. monocytogenes-infected J774 cells); conditions: ref [17], cited from earlier work

T1 sequence (P01902 22-368): as the sequence (P01902 22-368) above
T1 sequence (P01887 21-119, further chain): as the sequence (P01887 21-119, further chain) above

## KYGVSVQDI [p60 217-225]
H2-K^d [1]
  stability of complex with H2-K^d (summary): forms a stable complex with H2-K^d
  half-life of peptide–H2-K^d complexes: > 6 h
[2]; BFA added 3 h after infection, no tetracycline
  effect of BFA on amount of epitope extracted: not affected by BFA
[2]
  loss of epitope in BFA-treated cells after tetracycline: decreased only minimally
  time for which intracellularly retained H2-K^d binds new epitopes: up to 3 h
[2]; no BFA
  epitopes per cell after CHX–ANM treatment: stops increasing when host cell protein synthesis is inhibited
H2-K^d [3]
  number of secreted antigen molecules degraded per H2-K^d-associated epitope: 35
[4]
  number of responding CTL relative to p60 449-457: 10 times

## GYKDGNEYI [LLO 91-99, reference compound]
H2-K^d [3]
  number of secreted antigen molecules degraded per H2-K^d-associated epitope: 3–11

## C[C@H]1CCC/C=C/[C@@H]2C[C@H](O)C[C@H]2[C@H](O)/C=C/C(=O)O1 [BFA, brefeldin A]
H2-K^d [5]
  effect of BFA on H2-K^d trafficking / retention: induces intracellular retention of H2-K^d molecules in infected J774 cells

## IYVGNGQMI [p60 449-457]
H2-K^d [1]
  stability of complex with H2-K^d (summary): forms a more labile complex with H2-K^d
  half-life of peptide–H2-K^d complexes: ~1 h
H2-K^d [1]; + BFA
  half-life of complexes retained intracellularly with brefeldin A: 0.5 h
[2]; 3 h after tetracycline (20 μg/ml, added 4 h after infection), no BFA
  epitopes per cell 3 h after tetracycline: 1,000 epitopes/cell
[2]; BFA added 3 h after infection, 6–7 h after infection, no tetracycline
  increase of epitopes extracted from BFA-treated vs untreated cells: ~60%
[2]
  loss of epitope in BFA-treated cells after tetracycline: very rapid
  time for which intracellularly retained H2-K^d binds new epitopes: up to 3 h
[2]; no BFA
  epitopes per cell after CHX–ANM treatment: decreases after CHX–ANM treatment
[2]; start of drop after tetracycline (20 μg/ml, added 4 h after infection), no BFA
  epitopes per cell at tetracycline addition: 9,000 epitopes/cell
[6]; L. monocytogenes infected J774 cells
  generation of epitope relative to p60 217-225: earlier and faster than p60 217-225
[6]; first few hours of infection, J774
  amount of epitope extracted relative to p60 217-225: ~10 times
[6]; infected cells, continuous antigen production
  prevalence of epitope throughout cellular infection: greater than either LLO 91-99 or p60 217225 throughout cellular infection
H2-K^d [3]
  number of secreted antigen molecules degraded per H2-K^d-associated epitope: 3–11
